Assay results from different studies.
Each line is one published result; the experiments were not run side by side. Values after ≈ are worked out from the molar mass of the structure shown.

Compound | target or system | assay | system | setting | quantity | value
COc1cc(C=O)ccc1OC1=C(Cl)C(=O)c2ccccc2C1=O | Alternaria alternata | microbial growth, broth dilution |  |  | MIC | 12 µg/mL (≈ 35 µM)
O=C(Nc1ccc(Cl)cc1)Nc1ccc(-c2cn(Cc3ccc(Br)cc3)nn2)cc1 | Huh-7 | cell growth or viability, CCK-8 |  | 50 µM, 48 h | viability | 98.4%
COc1ccc(NC(=O)Nc2ccc(-c3cn(Cc4cccc(Cl)c4)nn3)cc2)cc1 | Huh-7 | cell growth or viability, CCK-8 |  | 50 µM, 72 h | viability | 82.5%
O=C(NCc1cn(Cc2ccc(Cl)cc2)nn1)Nc1ccccc1Br | Huh-7 | cell growth or viability, CCK-8 |  | 50 µM, 72 h | viability | 65.6%
COc1ccc(Nc2cnnc3cc(-c4cnc(N5CCCN(C)CC5)nc4)ccc23)nc1 | Trypanosoma cruzi | parasite growth | C2C12 | intracellular, amastigote | EC50 | 7.5 µM
O=C(NCc1cn(Cc2ccc(Br)cc2)nn1)Nc1ccccc1Br | Huh-7 | cell growth or viability, CCK-8 |  | 50 µM, 48 h | viability | 61.2%
COc1ccc(NC(=O)NCc2cn(Cc3ccc(C)cc3)nn2)cc1 | Huh-7 | cell growth or viability, CCK-8 |  | 72 h | IC50 | > 50 µM
COc1ccc(Nc2cnnc3ccc(-c4ccc(N5CCN(C)CC5)cc4)cc23)cc1Cl | Trypanosoma cruzi | parasite growth | C2C12 | intracellular, amastigote | EC50 | 2.4 µM
O=C(Nc1ccc(Cl)cc1)Nc1cccc(-c2cn(Cc3ccc(Cl)cc3)nn2)c1 | Huh-7 | cell growth or viability, CCK-8 |  | 50 µM, 72 h | viability | 15.6%
Cc1ccccc1Cn1cc(-c2cccc(NC(=O)Nc3ccc(F)cc3)c2)nn1 | Huh-7 | cell growth or viability, CCK-8 |  | 50 µM, 48 h | viability | 46%
CN1CCN(c2ccc(-c3ccc4nncc(Nc5ncccn5)c4c3)cc2)CC1 | Trypanosoma cruzi | parasite growth | C2C12 | intracellular, amastigote | EC50 | 7.9 µM
O=C(Nc1ccc(Cl)cc1)Nc1ccc(-c2cn(Cc3ccc(Cl)cc3)nn2)cc1 | Huh-7 | cell growth or viability, CCK-8 |  | 50 µM, 48 h | viability | 83.6%
COc1ccc(NC(=O)Nc2cccc(-c3cn(Cc4ccc(Cl)cc4)nn3)c2)cc1 | Huh-7 | cell growth or viability, CCK-8 |  | 50 µM, 48 h | viability | 67.1%
O=C(Nc1ccc(-c2cn(Cc3ccc(Cl)cc3)nn2)cc1)Nc1ccccc1Br | Huh-7 | cell growth or viability, CCK-8 |  | 50 µM, 72 h | viability | 87.2%
COc1ccc(NC(=O)Nc2cccc(-c3cn(Cc4cccc(Cl)c4)nn3)c2)cc1 | Huh-7 | cell growth or viability, CCK-8 |  | 50 µM, 48 h | viability | 65.5%
COc1ccc(Nc2cnnc3ccc(-c4ccc(N5CCN(C)CC5)cc4)cc23)nc1 | Trypanosoma cruzi | parasite growth | C2C12 | intracellular, amastigote | EC50 | 1.7 µM
COc1ccc(NC(=O)NCc2cn(Cc3ccc(Br)cc3)nn2)cc1 | Huh-7 | cell growth or viability, CCK-8 |  | 50 µM, 72 h | viability | 86%
COc1ccc(Nc2cnnc3ccc(-c4cnc(N5CCCN(C)CC5)nc4)cc23)cc1Cl | Trypanosoma cruzi | parasite growth | C2C12 | intracellular, amastigote | EC50 | 0.93 µM
COc1ccc(NC(=O)NCc2cn(Cc3ccc(Cl)cc3)nn2)cc1 | Huh-7 | cell growth or viability, CCK-8 |  | 50 µM, 72 h | viability | 99%
Cc1ccc(Nc2cnnc3ccc(-c4ccc(N5CCN(C)CC5)cc4)cc23)cn1 | Trypanosoma cruzi | parasite growth | C2C12 | intracellular, amastigote | EC50 | 3.3 µM
O=C(Nc1cccc(-c2cn(Cc3ccc(Br)cc3)nn2)c1)Nc1ccccc1Br | Huh-7 | cell growth or viability, CCK-8 |  | 50 µM, 72 h | viability | 10.8%
Cc1ccc(Nc2cnnc3cc(-c4ccc(N5CCN(C)CC5)cc4)ccc23)cn1 | Trypanosoma cruzi | parasite growth | C2C12 | intracellular, amastigote | EC50 | 1.3 µM
O=C(Cn1ccnc1[N+](=O)[O-])NCc1ccccc1 | Trypanosoma cruzi | parasite growth |  | 72 h, epimastigote | IC50 | 1.57 µg/mL
